ChEMBL document CHEMBL4732265, “Identification of Piperidine-3-carboxamide Derivatives Inducing Senescence-like Phenotype with Antimelanoma Activities” (ACS Med Chem Lett, 2021)
Calls of active or inactive are those of the source. The calls are words filed in the database; no cut-off is given here.

Key:
A-375 [1] = test: Antiproliferative activity in human A-375 cells assessed as reduction of cell number; format: functional, cell-based
Outline: (§1)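 A375 human melanoma cells exposed to compound for 3 days in 3-fold serial dilution in 0.5% DMSO. Cells were stained with Hoechst 33342, LysoTracker Red DND-99 and CellMask, then imaged and segmented by a customized algorithm. Cell number per well was counted, and IC50 is the concentration reducing cell number by 50%, taken from dose–response curves. Run in duplicate.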

A-375 [2] = test: Induction of senescence in human A-375 cells treated for 3 days by Hoechst staining based imaging analysis; format: functional, cell-based; conditions: A-375, 72 h
Outline: (§2)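 A375 melanoma cells were treated for 3 days with a 3-fold dilution series in 0.5% DMSO and stained with Hoechst 33342, LysoTracker Red DND-99 and CellMask. Image analysis scored cell and nucleus size, granule size and spacing, and cytoplasmic texture to give the percentage of senescent cells per well. EC50 is the concentration inducing senescence in half the population, taken from dose–response curves. Run in duplicate; Z′ about 0.8.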

[3] = Metabolic stability at phase 1 in mouse liver microsomes; format: ADME, Microsome
A-375 [4] = test: Induction of senescence-like phenotype in human A-375 cells assessed as phenotypic changes after 3 days; format: functional, cell-based; conditions: time 3.0 day; outline: as §2
A-375 [5] = test: Anti melanoma activity in human A-375 cells assessed by decreased cell number measured after 3 days; format: functional, cell-based; conditions: time 3.0 day; outline: as §1
[6] = Metabolic stability at phase 1 in human liver microsomes; format: ADME, Microsome
A-375 [7] = test: Anti melanoma activity in human A-375 cells assessed as inhibition of cell growth after 3 days; format: functional, cell-based; conditions: time 3.0 day; outline: as §1
A-375 [8] = test: Induction of senescence-like phenotype in human A-375 cells assessed as enlarged cell size after 3 days by staining based imaging assay; format: functional; conditions: time 3.0 day; outline: as §2
A-375 [9] = test: Induction of senescence-like phenotype in human A-375 cells assessed as nucleus size with increasing cytoplasmic granularity after 3 days by staining based imaging assay; format: functional, cell-based; conditions: time 3.0 day; outline: as §2
A-375 [10] = test: Induction of cell senescence in human A-375 cells assessed by increased SA-beta-Gal activity at 37 nM measured after 3 days by Hoechst staining based imaging analysis; format: functional; conditions: time 3.0 day
Outline: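 A375 cells were treated with or without 37 nM agent in 0.5% DMSO for 3 days. Senescence was read in two ways: by Hoechst 33342/LysoTracker Red/CellMask phenomic imaging, and by SA-β-gal staining.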

SMILES	IC50 (A-375 [1])	EC50 (A-375 [2])	also measured
O=C(Nc1ccc(-c2cscn2)cc1)C1CCCN(C(=O)c2ccc(F)c(F)c2)C1 (centres undefined)	> 20 µM	> 20 µM	
O=C(Nc1ccc(-c2cscn2)cc1)C1CCCN(S(=O)(=O)c2ccc(F)c(F)c2)C1 (centres undefined)	> 20 µM	> 20 µM	
O=C(Nc1ccc(-c2cscn2)cc1)C1CCCN(Cc2ccc(Cl)c(Cl)c2)C1 (centres undefined)	1.73 µM	3 µM	
O=C(Nc1ccc(-c2ncc[nH]2)cc1)C1CCCN(Cc2ccc(F)c(F)c2)C1 (centres undefined)	19 µM	8 µM	
O=C(Nc1ccc(-c2cscn2)cc1)C1CCCN(Cc2ccc(F)cc2)C1 (centres undefined)	2.25 µM	5 µM	
O=C(Nc1ccc(-c2cscn2)cc1)C1CCCN(Cc2ccccc2)C1 (centres undefined)	> 20 µM	> 20 µM	
O=C(Nc1ccc(-c2cc[nH]c2)cc1)C1CCCN(Cc2ccc(F)c(F)c2)C1 (centres undefined)	1.42 µM	2.61 µM	
O=C(Nc1ccc(-c2ccn[nH]2)cc1)C1CCCN(Cc2ccc(F)c(F)c2)C1 (centres undefined)	0.52 µM	0.58 µM	
O=C(Nc1ccc(-c2ccsc2)cc1)C1CCCN(Cc2ccc(F)c(F)c2)C1 (centres undefined)	0.95 µM	1.93 µM	
O=C(Nc1ccc(-c2cscn2)cc1)C1CCCN(Cc2ccc(F)c(F)c2)C1 (centres undefined)	0.88 µM	1.24 µM	Stabilty [3]: Stable; Activity (A-375 [4]): Active; Activity (A-375 [5]): Active; Stabilty [6]: Stable
O=C(Nc1ccc(-c2cscn2)cc1)C1CCCN(Cc2cccc(C(F)(F)F)c2)C1 (centres undefined)	> 20 µM	> 20 µM	
O=C(Nc1ccc(-c2ccc[nH]2)cc1)[C@@H]1CCCN(Cc2ccc(F)c(F)c2)C1	18 µM	19.9 µM	
O=C(Nc1ccc(-c2cccs2)cc1)C1CCCN(Cc2ccc(F)c(F)c2)C1 (centres undefined)	0.39 µM	0.53 µM	
O=C(Nc1ccc(-c2cscn2)cc1)[C@@H]1CCCN(Cc2ccc(F)c(F)c2)C1	6 µM	4 µM	
O=C(Nc1ccc(-c2ccoc2)cc1)C1CCCN(Cc2ccc(F)c(F)c2)C1 (centres undefined)	1.29 µM	3 µM	
Cc1cc(NC(=O)[C@H]2CCCN(Cc3ccc(F)c(F)c3)C2)ccc1-c1ccc[nH]1	0.73 µM	3 µM	
O=C(Nc1ccc(-c2ccc[nH]2)cc1)C1CCCN(Cc2ccc(F)c(F)c2)C1 (centres undefined)	0.36 µM	0.72 µM	
O=C(Nc1ccc(-c2cscn2)cc1)[C@H]1CCCN(Cc2ccc(F)c(F)c2)C1	0.19 µM	0.27 µM	
O=C(Nc1ccc(-c2cscn2)cc1)C1CN(Cc2ccc(F)c(F)c2)C1	> 20 µM	> 20 µM	
O=C(NC1CCCN(Cc2ccc(F)c(F)c2)C1)c1ccc(-c2cscn2)cc1 (centres undefined)	> 20 µM	> 20 µM	
O=C(Nc1ccc(-c2cscn2)cc1)C1CCCN(Cc2cccc(OC(F)(F)F)c2)C1 (centres undefined)	> 20 µM	> 20 µM	
O=C(Nc1ccc(-c2cscn2)cc1)C1CCN(Cc2ccc(F)c(F)c2)CC1	> 20 µM	19 µM	
O=C(Nc1ccc(-c2ccco2)cc1)C1CCCN(Cc2ccc(F)c(F)c2)C1 (centres undefined)	1.04 µM	2.2 µM	
O=C(Nc1ccc(-c2cscn2)cc1)C1CCCN(Cc2ccc3c(c2)OCO3)C1 (centres undefined)	0.63 µM	0.6 µM	

SMILES	IC50 (A-375 [1])	EC50 (A-375 [2])	also measured
O=C(Nc1ccc(-c2ccccc2)cc1)C1CCCN(Cc2ccc(F)c(F)c2)C1 (centres undefined)	2.58 µM	5 µM	
O=C(Nc1ccc(-c2cscn2)cc1)C1CCCN(Cc2cccnc2)C1 (centres undefined)	> 20 µM	> 20 µM	
O=C(Nc1ccc(-c2ccc[nH]2)nc1)[C@H]1CCCN(Cc2ccc(F)c(F)c2)C1	3.01 µM	4 µM	
O=C(Nc1ccc(-c2ccc[nH]2)cc1F)[C@H]1CCCN(Cc2ccc(F)c(F)c2)C1	0.13 µM	0.1 µM	
O=C(Nc1ccc(-c2cscn2)cc1)C1CCCN(Cc2ccc3cn[nH]c3c2)C1 (centres undefined)	> 20 µM	> 20 µM	
O=C(Nc1ccc(-c2cscn2)cc1)C1CCCN(Cc2ccccc2F)C1 (centres undefined)	4 µM	7 µM	
O=C(Nc1ccc(-c2cscn2)cc1)C1CCCN(Cc2cc(F)c(F)c(F)c2)C1 (centres undefined)	0.4 µM	1.26 µM	
O=C(Nc1ccc(-c2ccncc2)cc1)C1CCCN(Cc2ccc(F)c(F)c2)C1 (centres undefined)	0.6 µM	1.18 µM	
O=C(Nc1ccc(-c2cscn2)cc1)C1CCCN(Cc2cc(F)cc(F)c2)C1 (centres undefined)	1.36 µM	1.5 µM	
O=C(Nc1ccc(-c2cscn2)cc1)C1CCCN(Cc2cccc(F)c2)C1 (centres undefined)	2.45 µM	5 µM	
O=C(Nc1ccc2scnc2c1)C1CCCN(Cc2ccc(F)c(F)c2)C1 (centres undefined)	> 20 µM	> 20 µM	
COc1cccc(CN2CCCC(C(=O)Nc3ccc(-c4cscn4)cc3)C2)c1 (centres undefined)	> 20 µM	> 20 µM	
O=C(Nc1ccc(-c2ccc[nH]2)cn1)[C@H]1CCCN(Cc2ccc(F)c(F)c2)C1	0.03 µM	0.04 µM	Stabilty [3]: Stable; Activity (A-375 [4]): Active; Activity (A-375 [7]): Active; Activity (A-375 [8]): Active; Activity (A-375 [9]): Active; Stabilty [6]: Stable
O=C(Nc1ccc(-c2cscn2)cc1)C1CCCN(Cc2cccc(F)c2F)C1 (centres undefined)	1.48 µM	10 µM	
O=C(Nc1ccc(-c2cccnc2)cc1)C1CCCN(Cc2ccc(F)c(F)c2)C1 (centres undefined)	0.61 µM	1.06 µM	
O=C(Nc1ccc(-c2ccc[nH]2)cc1)[C@H]1CCCN(Cc2ccc3c(c2)OCO3)C1	0.22 µM	0.16 µM	
O=C(Nc1ccc(-c2ccccn2)cc1)C1CCCN(Cc2ccc(F)c(F)c2)C1 (centres undefined)	9 µM	11 µM	
O=C(Nc1ccc(-c2nccs2)cc1)C1CCCN(Cc2ccc(F)c(F)c2)C1 (centres undefined)	0.24 µM	0.8 µM	
O=C(Nc1ccc(-c2cscn2)cc1)C1CCN(Cc2ccc(F)c(F)c2)C1 (centres undefined)	10 µM	8 µM	
O=C(Nc1ccc(-c2c[nH]cn2)cc1)C1CCCN(Cc2ccc(F)c(F)c2)C1 (centres undefined)	> 20 µM	16 µM	
COc1cccc2c1C(=O)c1c(O)c3c(c(O)c1C2=O)C[C@@](O)(C(=O)CO)C[C@@H]3O[C@H]1C[C@H](N)[C@H](O)[C@H](C)O1 [DOXORUBICIN]	0.008 µM		Activity (A-375 [10]): Active
O=C(Nc1ccc(-c2ccc[nH]2)cc1)[C@H]1CCCN(Cc2ccc(F)c(F)c2)C1	0.19 µM	0.14 µM	
COc1cc(-c2cscn2)ccc1NC(=O)C1CCCN(Cc2ccc(F)c(F)c2)C1 (centres undefined)	0.58 µM	4 µM	
